Test results from paper PMC4829539 (International Journal of Medical Sciences, 2016).
Where two headings read alike, the source gives them in different places. One block for each compound: values may come before it.

Assays:
[1] = from DMNs, rats; cited from earlier work
[2] = mice; cited from earlier work
[3] = rats; cited from earlier work
[4] = n = 4, cited from earlier work
[5] = assay type: in vivo, Male Wistar rats; settings: rats, i.v., LC-MS/MS
How it was run: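 Anaesthetised 10-week-old male Wistar rats (pentobarbital 50 mg/kg, 37°C) received test compound 5.0 mg/kg i.v. via jugular vein, in saline. DMN array applied to shaved abdomen (2.0 m/s, then 2.5 N for 1-3 min). 2 µL ISF drawn from pore at 15, 30, 45, 60, 75, 90, 120 min; femoral-vein plasma sampled. Positive-ESI LC-MS/MS quantification; mean ± SE, unpaired t-test.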

Compound: insulin
Physiological availability (PA) [1]: 91.3-97.7%

Compound: erythropoietin [EPO]
Bioavailability (BA) from the DMNs [2]: 82.1-99.4%

Compound: low-molecular-weight heparin [LMWH]
Physiological availability (PA) [1]: 81.5-102.3%

Compound: recombinant human growth hormone [rhGH]
Bioavailability (BA) from the DMNs [3]: 87.5%

Mean concentration of VCM in plasma compared with ISF, early phase ([5]; 30 min after administration): higher than that in ISF
Concentration of VCM in ISF compared with plasma, after 30 min ([5]; after 30 min): higher than that in plasma
Compound: CN[C@H](CC(C)C)C(=O)N[C@H]1C(=O)N[C@@H](CC(N)=O)C(=O)N[C@H]2C(=O)N[C@H]3C(=O)N[C@H](C(=O)N[C@H](C(=O)O)c4cc(O)cc(O)c4-c4cc3ccc4O)[C@H](O)c3ccc(c(Cl)c3)Oc3cc2cc(c3O[C@@H]2O[C@H](CO)[C@@H](O)[C@H](O)[C@H]2O[C@H]2C[C@](C)(N)[C@H](O)[C@H](C)O2)Oc2ccc(cc2Cl)[C@H]1O [VCM, Vancomycin]
AUC, ISF ([4]; ISF by ultrafiltration probe): 75300 ± 7700 ng·h/mL
Tmax (average), ISF ([4]; ISF by ultrafiltration probe): 39.6 min
AUC, blood ([4]; blood): 89800 ± 15700 ng·h/mL
Cmax in the blood ([4]; blood): 80.2 ± 18.5 µg/mL
